Reference: ChEMBL document CHEMBL4270630

Assays:
[1] = tested on: H3N2 subtype; assay: Antiviral activity against Influenza A virus A/HK/7/87(H3N2) infected in MDCK cells assessed as reduction in virus-induced cytopathic effect after 3 days by microscopic method; format: functional, organism-based; details: A/Hong Kong/7/1987(H3N2), 72 h
Summary of the method: (§1)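 Semi-confluent MDCK cells were infected at an MOI of 0.0004 PFU/cell in Ultra-MDCK infection medium with 2 μg/mL TPCK-trypsin, together with compounds. After 3 days at 35 °C, CPE was scored by microscopy and confirmed by MTS formazan viability. EC50 is the concentration giving 50% inhibition of virus-induced CPE. Values are means of two to five independent tests.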

[2] = tested on: H3N2 subtype; assay: Antiviral activity against Influenza A virus A/HK/7/87(H3N2) infected in MDCK cells after 3 days by MTS assay; format: functional, organism-based; details: A/Hong Kong/7/1987(H3N2), 72 h; summary of the method: as §1
[3] = tested on: Influenza A virus; assay: Antiviral activity against Influenza A virus A/Virginia/ATCC3/2009(H1N1pdm) infected in MDCK cells assessed as reduction in virus-induced cytopathic effect after 3 days by microscopic method; format: functional, organism-based, Influenza A virus (A/Virginia/03/2009(H1N1)); details: 72 h; summary of the method: as §1
[4] = tested on: MDCK; assay: Cytotoxicity against MDCK cells assessed as reduction in cell viability after 3 days by MTS assay; format: cell-based, Canis lupus familiaris; details: dog, mdck, 72 h
[5] = tested on: Influenza A virus; assay: Antiviral activity against Influenza A virus A/PR/8/34(H1N1) infected in MDCK cells assessed as reduction in virus-induced cytopathic effect after 3 days by microscopic method; format: functional, organism-based, A/Puerto Rico/8/1934(H1N1); summary of the method: as §1
[6] = tested on: Influenza A virus; assay: Antiviral activity against Influenza A virus A/PR/8/34(H1N1) infected in MDCK cells after 3 days by MTS assay; format: functional, organism-based, A/Puerto Rico/8/1934(H1N1); summary of the method: as §1
[7] = tested on: Influenza A virus; assay: Antiviral activity against Influenza A virus A/Virginia/ATCC3/2009(H1N1pdm) infected in MDCK cells after 3 days by MTS assay; format: functional, organism-based, Influenza A virus (A/Virginia/03/2009(H1N1)); details: 72 h; summary of the method: as §1
[8] = Cytotoxicity against MDCK cells assessed as alteration in cell morphology after 3 days by microscopic method; format: cell-based, Canis lupus familiaris; details: dog
Summary of the method: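 Mock-infected MDCK cells were treated with compounds in parallel with the antiviral assay, 3 days at 35 °C. MCC is the concentration causing minimal change in cell morphology by microscopy. CC50 is the 50% cytotoxic concentration by MTS formazan viability assay.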

[9] = tested on: Influenza B virus; assay: Antiviral activity against Influenza B virus B/HK/05/72 infected in MDCK cells after 3 days by MTS assay; format: functional, organism-based; details: B/Hong Kong/05/1972, MDCK, 72 h; summary of the method: as §1
[10] = tested on: Influenza B virus; assay: Antiviral activity against Influenza B virus B/HK/05/72 infected in MDCK cells assessed as reduction in virus-induced cytopathic effect after 3 days by microscopic method; format: functional, organism-based; details: B/Hong Kong/05/1972, MDCK, 72 h; summary of the method: as §1
[11] = tested on: Influenza B virus; assay: Antiviral activity against Influenza B virus B/Ned/537/05 infected in MDCK cells after 3 days by MTS assay; format: functional, organism-based; details: B/Ned/537/05, MDCK, 72 h
Summary of the method: (§2)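 Semi-confluent MDCK cells were infected at an MOI of 0.0004 PFU/cell in Ultra-MDCK infection medium with 2 μg/mL TPCK-trypsin, together with compounds. After 3 days at 35 °C, CPE was scored by microscopy and confirmed by MTS formazan viability. Values are means of two to five independent tests.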

[12] = tested on: Influenza B virus; assay: Antiviral activity against Influenza B virus B/Ned/537/05 infected in MDCK cells assessed as reduction in virus-induced cytopathic effect after 3 days by microscopic method; format: functional, organism-based; details: B/Ned/537/05, MDCK, 72 h; summary of the method: as §2
[13] = Influenza A virus, A/Puerto Rico/8/1934(H1N1), MDCK, 72 h

Compound	EC50 [1] [µM]	EC50 [2] [µM]	EC50 [3] [µM]	CC50 [4] [µM]	EC50 [5, 13] [µM]	EC50 [6, 13] [µM]	EC50 [7] [µM]	MCC at 72 h [8] [µM]	EC50 [9] [µM]	EC50 [10] [µM]	EC50 [11] [µM]	EC50 [12] [µM]	EC50 ([5]; mdck) [µM]	EC50 ([6]; mdck) [µM]
CCCSC1=C(SCCC)C(=O)N(CCOCCOCCOCCOCc2cn(C3C(=O)N[C@@H]4Cc5ccc(c(Cl)c5)Oc5cc6cc(c5O)Oc5ccc(cc5Cl)[C@@H](O[C@@H]5O[C@H](CO)[C@@H](O)[C@H](O)[C@H]5NC(C)=O)[C@H]5NC(=O)[C@H](NC(O)[C@@H]6NC(=O)[C@@H](NC4=O)c4cc(O)cc(c4)Oc4cc3ccc4O)c3ccc(O)c(c3)-c3c(O)cc(O)cc3[C@H](C(=O)O)NC5=O)nn2)C1=O (stereo not given in full)	6.2	≤ 7.8	> 100	38	> 100	> 100	7.8	20	> 100	> 100	–	–	–	–
CCCCCCCCSC1=C(SCCCCCCCC)C(=O)N(CCOCCOCCOCCOCc2cn(C3C(=O)N[C@@H]4Cc5ccc(c(Cl)c5)Oc5cc6cc(c5O)Oc5ccc(cc5Cl)[C@@H](O[C@@H]5O[C@H](CO)[C@@H](O)[C@H](O)[C@H]5NC(C)=O)[C@H]5NC(=O)[C@H](NC(O)[C@@H]6NC(=O)[C@@H](NC4=O)c4cc(O)cc(c4)Oc4cc3ccc4O)c3ccc(O)c(c3)-c3c(O)cc(O)cc3[C@H](C(=O)O)NC5=O)nn2)C1=O (stereo not given in full)	0.92	≤ 0.8	≤ 1.4	19	1.3	2	≤ 0.8	≥ 4	> 20	> 20	–	–	–	–
CCCCCCCCSC1=C(SCCCCCCCC)C(=O)N([C@H]2C(=O)N[C@@H]3Cc4ccc(c(Cl)c4)Oc4cc5cc(c4O)Oc4ccc(cc4Cl)[C@@H](O[C@@H]4O[C@H](CO)[C@@H](O)[C@H](O)[C@H]4NC(C)=O)[C@H]4NC(=O)[C@H](NC(O)[C@@H]5NC(=O)[C@@H](NC3=O)c3cc(O)cc(c3)Oc3cc2ccc3O)c2ccc(O)c(c2)-c2c(O)cc(O)cc2[C@H](C(=O)O)NC4=O)C1=O (stereo not given in full)	> 100	> 100	2.1	11	> 100	> 100	1.9	20	> 100	> 100	–	–	–	–
CC(=O)N[C@H]1[C@H]([C@H](O)[C@H](O)CO)OC(C(=O)O)=C[C@@H]1N=C(N)N [ZANAMIVIR]	20	3.2	1.9	> 100	0.041	0.19	30	> 100	–	–	0.0062	0.0079	–	–
CCCSC1=C(SCCC)C(=O)N([C@H]2C(=O)N[C@@H]3Cc4ccc(c(Cl)c4)Oc4cc5cc(c4O)Oc4ccc(cc4Cl)[C@@H](O[C@@H]4O[C@H](CO)[C@@H](O)[C@H](O)[C@H]4NC(C)=O)[C@H]4NC(=O)[C@H](NC(O)[C@@H]5NC(=O)[C@@H](NC3=O)c3cc(O)cc(c3)Oc3cc2ccc3O)c2ccc(O)c(c2)-c2c(O)cc(O)cc2[C@H](C(=O)O)NC4=O)C1=O (stereo not given in full)	> 100	> 100	1.8	18	> 100	> 100	2	20	–	–	7.2	> 100	–	–
NC12CC3CC(CC(C3)C1)C2 [AMANTADINE]	11	1.9	–	> 500	> 500	> 500	–	> 500	–	–	> 500	> 500	–	–
CC(N)C12CC3CC(CC(C3)C1)C2 (stereo not given) [RIMANTADINE]	0.2	–	–	> 500	> 500	> 500	–	> 500	–	–	> 500	> 500	–	–
CCCCCCCCCCCCSC1=C(SCCC)C(=O)N([C@H]2C(=O)N[C@@H]3Cc4ccc(c(Cl)c4)Oc4cc5cc(c4O)Oc4ccc(cc4Cl)[C@@H](O[C@@H]4O[C@H](CO)[C@@H](O)[C@H](O)[C@H]4NC(C)=O)[C@H]4NC(=O)[C@H](NC(O)[C@@H]5NC(=O)[C@@H](NC3=O)c3cc(O)cc(c3)Oc3cc2ccc3O)c2ccc(O)c(c2)-c2c(O)cc(O)cc2[C@H](C(=O)O)NC4=O)C1=O (stereo not given in full)	7.3	6.8	5.1	29	> 100	10	8.2	≥ 20	–	–	7.3	8.9	–	–
NC(=O)c1ncn([C@@H]2O[C@H](CO)[C@@H](O)[C@H]2O)n1 [RIBAVIRIN]	13	5.9	–	–	–	–	–	> 100	–	–	–	–	8.4	9.1
CC(=O)N[C@H]1[C@H](O[C@@H]2c3ccc(c(Cl)c3)Oc3cc4cc(c3O)Oc3ccc(cc3Cl)C[C@H]3NC(=O)C(n5cc(COCCOCCOCCOCCN6C(=O)C(SCCOCCOCCOCCO)=C(SCCOCCOCCOCCO)C6=O)nn5)c5ccc(O)c(c5)Oc5cc(O)cc(c5)[C@H](NC3=O)C(=O)N[C@H]4C(O)N[C@H]3C(=O)N[C@H]2C(=O)N[C@@H](C(=O)O)c2cc(O)cc(O)c2-c2cc3ccc2O)O[C@H](CO)[C@@H](O)[C@@H]1O (stereo not given in full)	> 100	23	> 100	≥ 32	> 100	> 100	> 100	> 100	–	–	42	> 100	–	–
CCCCCCCCCCCCSC1=C(SCCCCCCCCCCCC)C(=O)N(CCOCCOCCOCCOCc2cn(C3C(=O)N[C@@H]4Cc5ccc(c(Cl)c5)Oc5cc6cc(c5O)Oc5ccc(cc5Cl)[C@@H](O[C@@H]5O[C@H](CO)[C@@H](O)[C@H](O)[C@H]5NC(C)=O)[C@H]5NC(=O)[C@H](NC(O)[C@@H]6NC(=O)[C@@H](NC4=O)c4cc(O)cc(c4)Oc4cc3ccc4O)c3ccc(O)c(c3)-c3c(O)cc(O)cc3[C@H](C(=O)O)NC5=O)nn2)C1=O (stereo not given in full)	> 100	2.4	> 100	79	> 100	13	2.8	20	–	–	> 100	> 100	–	–
CCCCCCCCCCCCSC1=C(SCCCCCCCCCCCC)C(=O)N([C@H]2C(=O)N[C@@H]3Cc4ccc(c(Cl)c4)Oc4cc5cc(c4O)Oc4ccc(cc4Cl)[C@@H](O[C@@H]4O[C@H](CO)[C@@H](O)[C@H](O)[C@H]4NC(C)=O)[C@H]4NC(=O)[C@H](NC(O)[C@@H]5NC(=O)[C@@H](NC3=O)c3cc(O)cc(c3)Oc3cc2ccc3O)c2ccc(O)c(c2)-c2c(O)cc(O)cc2[C@H](C(=O)O)NC4=O)C1=O (stereo not given in full)	> 100	> 100	> 100	≤ 1.1	> 100	> 100	> 100	≤ 4	–	–	> 100	> 100	–	–
